In ChEMBL document CHEMBL3808289, “Discovery of a Selective Series of Inhibitors of Plasmodium falciparum HDACs” (ACS Med Chem Lett, 2016):
The source made the active and inactive calls. The calls are words filed in the database; no cut-off is given here.

Legend:
[1] = Cytotoxicity against human HeLa cells assessed as cell viability after 72 hrs by CellTiter-Glo assay; assay type: cell-based
Histone deacetylase 3 = Histone deacetylase 3 (Homo sapiens, UniProt O15379); test: Inhibition of human HDAC3
Chain of Histone deacetylase 3 (O15379 whole entry): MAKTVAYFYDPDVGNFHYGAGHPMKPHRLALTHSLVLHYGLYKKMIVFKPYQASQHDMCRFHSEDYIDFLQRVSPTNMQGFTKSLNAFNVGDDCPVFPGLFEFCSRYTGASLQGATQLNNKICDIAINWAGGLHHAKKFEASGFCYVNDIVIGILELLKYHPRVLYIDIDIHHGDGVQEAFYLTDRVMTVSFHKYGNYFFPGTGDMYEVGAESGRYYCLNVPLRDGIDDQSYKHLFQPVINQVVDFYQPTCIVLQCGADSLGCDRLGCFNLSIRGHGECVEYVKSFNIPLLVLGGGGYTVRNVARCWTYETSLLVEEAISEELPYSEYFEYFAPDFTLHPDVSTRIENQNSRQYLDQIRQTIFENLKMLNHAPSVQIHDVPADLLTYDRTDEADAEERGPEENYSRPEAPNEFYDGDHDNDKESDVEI
How it was run: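 HDAC3 was measured within a human HDAC enzyme panel (HDAC1–7 and 9), with concentrations tested up to 5 μM.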

Histone deacetylase 1 [2] = target: T1, Histone deacetylase 1 (Homo sapiens, UniProt Q13547); test: Inhibition of human HDAC1 at 5 uM
T1 sequence (Q13547 whole entry): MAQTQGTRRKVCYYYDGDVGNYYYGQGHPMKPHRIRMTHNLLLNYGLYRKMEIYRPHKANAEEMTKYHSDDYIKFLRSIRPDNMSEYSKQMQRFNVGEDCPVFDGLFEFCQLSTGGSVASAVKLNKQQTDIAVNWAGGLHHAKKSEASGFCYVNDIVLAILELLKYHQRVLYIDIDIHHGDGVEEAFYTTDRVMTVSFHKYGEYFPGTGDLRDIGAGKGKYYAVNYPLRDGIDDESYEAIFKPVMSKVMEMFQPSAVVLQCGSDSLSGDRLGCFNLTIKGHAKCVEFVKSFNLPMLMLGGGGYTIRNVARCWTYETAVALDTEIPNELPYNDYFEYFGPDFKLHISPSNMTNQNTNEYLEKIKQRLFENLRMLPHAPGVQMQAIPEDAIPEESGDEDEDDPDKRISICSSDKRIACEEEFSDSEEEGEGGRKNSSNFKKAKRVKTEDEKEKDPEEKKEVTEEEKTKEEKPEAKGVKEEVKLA

Plasmodium falciparum = test: Antimalarial activity against Plasmodium falciparum 3D7 infected human erythrocytes assessed as parasite growth inhibition after 72 hrs by spectrophotometry; assay type: functional, organism-based; details: 3D7, 72 h
How it was run: (§1)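 Cell-based read-outs (parasite growth in erythrocytes; class I HDAC activity in HeLa) were run with multiple repetitions of each assay to limit variability.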

Histone deacetylase 1 [3] = target: T1, Histone deacetylase 1; test: Inhibition of recombinant human His-tagged HDAC1 expressed in insect cells preincubated for 10 mins followed by addition of FLUOR DE LYS as fluorescent substrate measured after 1 hr by spectrophotometry
[4] = Inhibition of HDAC1 in Plasmodium falciparum 3D7 infected in human erythrocytes assessed as histone H4 hyperacetylation at lysine8 residue by western blotting method; assay type: cell-based
How it was run: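 P. falciparum parasites inside erythrocytes were treated with increasing compound concentrations. Histone H4 lysine 8 acetylation was analysed, and the concentration giving hyperacetylation was expressed as an EC50.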

[5] = Intrinsic clearance in human liver microsomes at 1 uM by LC-MS/MS analysis; assay type: ADME; details: read-out: CLH
[6] = target: Histone deacetylase 5 (Homo sapiens) (UniProt Q9UQL6); test: Inhibition of human HDAC5 at 5 uM
Chain of Histone deacetylase 5 (Homo sapiens) (Q9UQL6 whole entry): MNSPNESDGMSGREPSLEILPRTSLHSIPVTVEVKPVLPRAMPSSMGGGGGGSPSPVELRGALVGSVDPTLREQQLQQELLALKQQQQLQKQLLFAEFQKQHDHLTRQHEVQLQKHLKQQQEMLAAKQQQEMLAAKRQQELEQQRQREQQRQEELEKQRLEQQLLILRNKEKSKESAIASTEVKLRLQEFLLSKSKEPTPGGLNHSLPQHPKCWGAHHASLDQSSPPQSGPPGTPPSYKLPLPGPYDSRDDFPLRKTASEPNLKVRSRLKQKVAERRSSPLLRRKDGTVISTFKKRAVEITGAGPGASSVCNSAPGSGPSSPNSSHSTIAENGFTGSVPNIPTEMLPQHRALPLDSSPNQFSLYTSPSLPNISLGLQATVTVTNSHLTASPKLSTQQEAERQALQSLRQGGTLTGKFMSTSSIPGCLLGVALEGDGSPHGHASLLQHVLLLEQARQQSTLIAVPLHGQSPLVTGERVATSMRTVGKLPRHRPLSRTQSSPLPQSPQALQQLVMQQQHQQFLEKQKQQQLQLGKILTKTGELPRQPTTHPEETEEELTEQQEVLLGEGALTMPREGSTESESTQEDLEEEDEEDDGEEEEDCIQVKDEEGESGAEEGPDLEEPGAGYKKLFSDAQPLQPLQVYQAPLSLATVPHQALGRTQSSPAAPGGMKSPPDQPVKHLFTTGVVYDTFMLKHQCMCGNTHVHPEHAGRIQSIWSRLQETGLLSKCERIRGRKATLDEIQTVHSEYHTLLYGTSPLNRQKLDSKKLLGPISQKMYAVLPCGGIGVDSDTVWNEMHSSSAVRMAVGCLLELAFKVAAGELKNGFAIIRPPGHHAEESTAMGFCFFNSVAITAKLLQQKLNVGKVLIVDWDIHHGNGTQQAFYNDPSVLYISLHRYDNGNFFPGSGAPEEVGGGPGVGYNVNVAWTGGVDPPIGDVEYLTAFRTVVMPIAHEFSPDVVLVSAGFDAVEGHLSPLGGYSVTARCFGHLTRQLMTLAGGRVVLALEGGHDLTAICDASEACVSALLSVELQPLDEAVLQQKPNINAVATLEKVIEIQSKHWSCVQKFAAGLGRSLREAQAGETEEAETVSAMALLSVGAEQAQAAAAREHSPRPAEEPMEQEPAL

[7] = Cytotoxicity against human HUVEC cells assessed as cell viability after 72 hrs by CellTiter-Glo assay; assay type: cell-based
[8] = target: Histone deacetylase 9 (Homo sapiens) (UniProt Q9UKV0); test: Inhibition of human HDAC9 at 5 uM
Chain of Histone deacetylase 9 (Homo sapiens) (Q9UKV0 whole entry): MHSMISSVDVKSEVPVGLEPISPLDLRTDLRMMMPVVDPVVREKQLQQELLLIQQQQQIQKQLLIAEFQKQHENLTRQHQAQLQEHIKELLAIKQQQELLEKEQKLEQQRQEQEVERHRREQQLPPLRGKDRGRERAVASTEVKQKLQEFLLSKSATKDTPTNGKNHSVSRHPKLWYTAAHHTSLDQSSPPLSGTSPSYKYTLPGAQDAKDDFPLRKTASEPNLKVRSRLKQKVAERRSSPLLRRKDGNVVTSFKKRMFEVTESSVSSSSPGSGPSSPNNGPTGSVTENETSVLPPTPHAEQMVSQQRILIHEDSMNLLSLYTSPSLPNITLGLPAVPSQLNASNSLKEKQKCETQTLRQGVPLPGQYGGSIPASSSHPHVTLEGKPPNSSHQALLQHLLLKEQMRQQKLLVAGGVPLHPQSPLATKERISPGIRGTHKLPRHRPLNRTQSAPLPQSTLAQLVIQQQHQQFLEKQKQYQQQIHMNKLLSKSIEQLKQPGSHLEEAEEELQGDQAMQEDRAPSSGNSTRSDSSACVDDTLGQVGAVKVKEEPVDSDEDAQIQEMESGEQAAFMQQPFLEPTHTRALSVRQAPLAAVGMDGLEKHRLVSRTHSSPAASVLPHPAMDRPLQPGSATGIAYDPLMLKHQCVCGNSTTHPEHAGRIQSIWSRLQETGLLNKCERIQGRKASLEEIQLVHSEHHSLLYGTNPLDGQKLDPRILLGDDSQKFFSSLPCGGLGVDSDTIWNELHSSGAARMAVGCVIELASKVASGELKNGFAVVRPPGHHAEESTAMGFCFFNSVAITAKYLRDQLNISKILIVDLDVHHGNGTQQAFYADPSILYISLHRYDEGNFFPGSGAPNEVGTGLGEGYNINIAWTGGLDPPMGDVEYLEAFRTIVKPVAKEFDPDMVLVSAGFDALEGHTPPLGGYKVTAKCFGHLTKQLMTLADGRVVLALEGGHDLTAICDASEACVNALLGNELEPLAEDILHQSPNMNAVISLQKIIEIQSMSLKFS

[9] = Clearance in NMRI mouse plasma 2 mg/kg, iv by LC-MS/MS analysis; assay type: ADME, organism-based
[10] = target: T2, Protein deacetylase HDAC6 (Homo sapiens) (UniProt Q9UBN7); test: Inhibition of human HDAC6 at 5 uM
T2 sequence (whole entry): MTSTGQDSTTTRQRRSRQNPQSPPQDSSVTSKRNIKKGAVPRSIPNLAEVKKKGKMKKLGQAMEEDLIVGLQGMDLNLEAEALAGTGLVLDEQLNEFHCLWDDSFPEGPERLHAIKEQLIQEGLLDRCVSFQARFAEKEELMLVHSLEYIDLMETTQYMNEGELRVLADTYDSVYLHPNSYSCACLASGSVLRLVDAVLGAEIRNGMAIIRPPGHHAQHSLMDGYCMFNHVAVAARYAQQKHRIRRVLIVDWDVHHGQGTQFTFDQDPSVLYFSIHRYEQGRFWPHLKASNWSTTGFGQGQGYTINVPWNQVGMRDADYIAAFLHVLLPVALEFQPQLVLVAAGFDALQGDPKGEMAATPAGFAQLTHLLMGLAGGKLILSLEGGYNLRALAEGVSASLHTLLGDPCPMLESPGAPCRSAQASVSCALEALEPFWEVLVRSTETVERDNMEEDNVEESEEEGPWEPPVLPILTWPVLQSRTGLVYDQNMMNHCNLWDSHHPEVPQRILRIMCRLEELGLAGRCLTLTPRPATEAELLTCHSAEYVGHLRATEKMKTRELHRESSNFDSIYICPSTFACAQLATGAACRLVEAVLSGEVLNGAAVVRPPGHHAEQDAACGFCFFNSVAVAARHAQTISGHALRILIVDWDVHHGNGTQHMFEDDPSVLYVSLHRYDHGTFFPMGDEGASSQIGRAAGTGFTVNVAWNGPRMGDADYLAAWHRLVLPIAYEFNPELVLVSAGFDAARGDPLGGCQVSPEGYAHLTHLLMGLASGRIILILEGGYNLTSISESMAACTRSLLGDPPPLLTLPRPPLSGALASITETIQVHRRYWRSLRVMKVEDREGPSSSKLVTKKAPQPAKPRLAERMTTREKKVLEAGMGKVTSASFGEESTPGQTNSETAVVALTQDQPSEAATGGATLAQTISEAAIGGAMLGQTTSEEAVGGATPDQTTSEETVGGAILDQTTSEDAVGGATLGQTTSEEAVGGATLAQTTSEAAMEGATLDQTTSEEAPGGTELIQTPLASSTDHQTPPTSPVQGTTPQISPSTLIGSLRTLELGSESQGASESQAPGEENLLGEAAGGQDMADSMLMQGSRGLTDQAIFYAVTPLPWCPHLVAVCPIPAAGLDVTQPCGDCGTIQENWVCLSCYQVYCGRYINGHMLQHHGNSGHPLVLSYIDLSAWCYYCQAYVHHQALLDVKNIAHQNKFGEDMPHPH

[11] = target: Histone deacetylase 2 (Homo sapiens) (UniProt Q92769); test: Inhibition of human HDAC2 at 5 uM
Chain of Histone deacetylase 2 (Homo sapiens) (Q92769 whole entry): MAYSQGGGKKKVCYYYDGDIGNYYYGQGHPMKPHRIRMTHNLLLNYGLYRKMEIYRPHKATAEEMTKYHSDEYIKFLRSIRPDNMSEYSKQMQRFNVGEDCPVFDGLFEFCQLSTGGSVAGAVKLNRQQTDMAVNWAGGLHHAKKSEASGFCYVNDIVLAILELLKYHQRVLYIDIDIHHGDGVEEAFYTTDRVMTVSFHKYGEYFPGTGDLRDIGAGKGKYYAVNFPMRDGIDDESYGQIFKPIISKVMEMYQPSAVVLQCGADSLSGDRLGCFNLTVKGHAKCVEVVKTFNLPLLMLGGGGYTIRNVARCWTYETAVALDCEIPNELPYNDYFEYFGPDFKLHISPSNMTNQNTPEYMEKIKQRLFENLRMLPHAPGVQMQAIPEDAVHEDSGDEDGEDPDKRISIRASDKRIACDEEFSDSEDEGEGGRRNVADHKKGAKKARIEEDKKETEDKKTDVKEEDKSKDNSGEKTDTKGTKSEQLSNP

[12] = target: Histone deacetylase 4 (Homo sapiens) (UniProt P56524); test: Inhibition of human HDAC4 at 5 uM
Chain of Histone deacetylase 4 (Homo sapiens) (P56524 whole entry): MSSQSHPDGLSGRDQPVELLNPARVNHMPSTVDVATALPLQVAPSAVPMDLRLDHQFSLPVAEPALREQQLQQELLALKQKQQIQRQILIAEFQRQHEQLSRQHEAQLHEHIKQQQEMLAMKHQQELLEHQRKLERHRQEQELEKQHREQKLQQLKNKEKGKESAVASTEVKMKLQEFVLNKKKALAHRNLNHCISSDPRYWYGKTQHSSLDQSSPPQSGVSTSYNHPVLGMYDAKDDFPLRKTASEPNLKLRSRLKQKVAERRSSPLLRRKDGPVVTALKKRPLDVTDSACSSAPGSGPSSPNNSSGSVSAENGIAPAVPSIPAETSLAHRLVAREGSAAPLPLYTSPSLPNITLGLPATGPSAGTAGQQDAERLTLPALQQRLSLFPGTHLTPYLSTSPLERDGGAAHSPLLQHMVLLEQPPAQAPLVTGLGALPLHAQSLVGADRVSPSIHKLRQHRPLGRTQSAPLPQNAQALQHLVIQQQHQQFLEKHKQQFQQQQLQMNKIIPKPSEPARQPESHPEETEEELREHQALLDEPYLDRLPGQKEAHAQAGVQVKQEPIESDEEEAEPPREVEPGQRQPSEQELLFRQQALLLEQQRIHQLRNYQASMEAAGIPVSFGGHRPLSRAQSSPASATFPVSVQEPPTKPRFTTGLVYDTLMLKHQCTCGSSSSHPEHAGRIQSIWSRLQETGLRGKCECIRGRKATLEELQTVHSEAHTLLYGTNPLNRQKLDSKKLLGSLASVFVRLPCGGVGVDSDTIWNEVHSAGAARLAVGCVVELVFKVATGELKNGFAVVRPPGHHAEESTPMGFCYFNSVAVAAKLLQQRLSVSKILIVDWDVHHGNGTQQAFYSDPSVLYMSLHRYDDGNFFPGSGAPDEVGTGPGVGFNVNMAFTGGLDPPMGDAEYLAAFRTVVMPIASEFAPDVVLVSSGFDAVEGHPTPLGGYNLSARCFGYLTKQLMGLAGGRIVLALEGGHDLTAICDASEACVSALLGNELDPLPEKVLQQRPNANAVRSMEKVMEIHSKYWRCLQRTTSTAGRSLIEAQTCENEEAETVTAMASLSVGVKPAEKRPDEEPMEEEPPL

[13] = Inhibition of class 1 histone deacetylase in human HeLa cells using FLUOR DE LYS as fluorescent substrate after 4 hrs by spectrophotometry; assay type: cell-based; how it was run: as §1
[14] = Intrinsic clearance in Han Wistar rat liver microsomes at 1 uM by LC-MS/MS analysis; assay type: ADME; details: read-out: CLH
[15] = Intrinsic clearance in CD1 mouse liver microsomes at 1 uM by LC-MS/MS analysis; assay type: ADME; details: read-out: CLH
[16] = target: T3, Histone deacetylase 7 (Homo sapiens) (UniProt Q8WUI4); test: Inhibition of human HDAC7 at 5 uM
T3 sequence (whole entry): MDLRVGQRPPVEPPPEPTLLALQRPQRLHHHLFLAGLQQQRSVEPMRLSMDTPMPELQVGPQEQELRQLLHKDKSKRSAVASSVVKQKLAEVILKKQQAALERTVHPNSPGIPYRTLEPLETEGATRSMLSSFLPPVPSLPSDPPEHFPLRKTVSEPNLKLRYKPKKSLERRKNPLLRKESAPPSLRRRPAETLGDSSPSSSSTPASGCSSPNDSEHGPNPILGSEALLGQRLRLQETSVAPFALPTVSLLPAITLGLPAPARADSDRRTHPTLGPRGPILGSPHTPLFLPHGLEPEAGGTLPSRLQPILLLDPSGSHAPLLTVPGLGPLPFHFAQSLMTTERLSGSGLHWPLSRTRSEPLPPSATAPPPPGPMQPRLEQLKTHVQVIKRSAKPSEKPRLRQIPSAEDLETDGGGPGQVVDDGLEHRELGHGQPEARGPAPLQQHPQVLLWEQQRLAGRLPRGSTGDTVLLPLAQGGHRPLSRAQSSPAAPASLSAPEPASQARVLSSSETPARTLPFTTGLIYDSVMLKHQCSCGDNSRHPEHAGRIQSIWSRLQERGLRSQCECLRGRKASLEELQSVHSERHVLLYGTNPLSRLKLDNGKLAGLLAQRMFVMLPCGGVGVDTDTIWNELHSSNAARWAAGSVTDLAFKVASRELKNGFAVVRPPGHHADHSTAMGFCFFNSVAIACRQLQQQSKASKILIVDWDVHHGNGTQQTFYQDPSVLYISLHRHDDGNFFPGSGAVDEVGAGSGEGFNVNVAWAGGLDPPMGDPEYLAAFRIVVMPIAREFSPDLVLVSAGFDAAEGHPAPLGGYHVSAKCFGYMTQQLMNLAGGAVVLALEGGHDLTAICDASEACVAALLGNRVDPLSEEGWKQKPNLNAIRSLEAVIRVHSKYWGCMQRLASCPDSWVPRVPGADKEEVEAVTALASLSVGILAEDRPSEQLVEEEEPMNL

## CNC(=O)CCCCC[C@H](NC(=O)c1cncs1)c1ncc(-c2ccc(-c3ccn[nH]3)cc2)[nH]1
[1]
  CC50 at 72 h: > 25 µM
Histone deacetylase 3
  IC50: 0.33 µM
Histone deacetylase 1 [2]
  inhibition: inactive
Plasmodium falciparum
  EC50: 0.45 µM
Histone deacetylase 1 [3]
  IC50: 1.85 µM
[4]
  EC50: 0.35 µM
[5]
  microsomal CLint at 1 µM: 19 µL/min/mg
[6]
  inhibition: inactive
[7]
  CC50 at 72 h: > 25 µM
[8]
  inhibition: inactive
[9]
  clearance: 247 mL/min/kg
[10]
  inhibition: inactive
[11]
  inhibition: inactive
[12]
  inhibition: inactive
[13]
  IC50: 16.6 µM
[14]
  microsomal CLint at 1 µM: 27 µL/min/mg
[15]
  microsomal CLint at 1 µM: 12 µL/min/mg
[16]
  inhibition: inactive
